Screening data as filed in PubChem.
T cruzi growth-1: T. cruzi proliferation inhibition. hit rate 5.9% among 77,000. T. cruzi beta-gal in NIH3T3, GalScreen luminescence, 90 h. inhibition, % at 8.34 µM. AID 624255;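 active = mean inhibition above about 93%, with at least 55% of replicates each passing it, limit read from the data, passing the limit was not always enough; inconclusive = only one of those two conditions holds; inactive = neither condition holds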
GASC1 inh: blocks human GASC-1 (KDM4C) demethylase activity | Q9H3R0 | GST-KDM4C 2-372, H3K9me3 peptide, LANCE TR-FRET | inhibition, % at 12.5 µM | hit rate 0.15% among 96,000 | AID 720574;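 active = mean replicate inhibition above about 25%, with at least 55% of replicates also reaching it, limit read from the data, passing the limit was not always enough; inconclusive = only one of those two conditions met; inactive = neither condition met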
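Material: N-terminal GST-fused human GASC-1 (KDM4C) fragment, residues 2-372. Input: 10 nM enzyme. Incubation: enzyme reaction 30 min, then detection 60 min, both room temperature. Doses: one test concentration per compound. Read-out basis: inhibition from TR-FRET ratio decrease. Detection: LANCE TR-FRET, excitation 340 nm, emissions 618 and 671 nm.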
IDH1 mut inh: blocks human IDH1 R132H reductase activity; O75874; diaphorase/resazurin fluorescence, 60 min; inhibition, % at 10 µM; hit rate 0.18% among 70,000; in the data active = inhibition above about 34%; inconclusive = no clear call, values can overlap the other calls; inactive = below about 11%
Target sequence (O75874 whole entry R132H): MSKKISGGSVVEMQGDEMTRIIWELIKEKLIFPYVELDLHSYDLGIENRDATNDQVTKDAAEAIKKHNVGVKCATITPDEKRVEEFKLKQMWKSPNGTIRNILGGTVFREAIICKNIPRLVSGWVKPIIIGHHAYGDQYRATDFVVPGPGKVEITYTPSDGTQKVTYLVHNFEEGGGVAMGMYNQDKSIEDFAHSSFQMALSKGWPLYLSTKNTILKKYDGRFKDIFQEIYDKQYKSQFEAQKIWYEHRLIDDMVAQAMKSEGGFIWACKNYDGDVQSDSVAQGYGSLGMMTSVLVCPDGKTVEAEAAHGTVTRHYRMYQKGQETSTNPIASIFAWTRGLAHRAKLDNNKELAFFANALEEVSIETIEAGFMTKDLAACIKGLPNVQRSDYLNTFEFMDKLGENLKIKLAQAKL
T cruzi growth-2: blocks T. cruzi growth in NIH3T3 host cells | shares compounds with T cruzi growth-1 | T. cruzi beta-gal in NIH3T3, GalScreen luminescence, 90 h | inhibition, % at 8.35 µM | hit rate 72% among 5,600;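 active = mean replicate inhibition above about 95% and at least 55% of replicates individually reaching it, limit read from the data; inconclusive = only one of the two criteria is met; inactive = neither criterion is met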
T cruzi growth-3: Trypanosoma cruzi proliferation inhibition; shares compounds with T cruzi growth-1; T. cruzi beta-gal in NIH3T3, GalScreen luminescence, 90 h; inhibition, % at 2.09 µM; hit rate 21% among 5,600;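 active = mean inhibition above about 95%, with at least 55% of replicates also reaching it, limit read from the data; inconclusive = meets just one of the two conditions; inactive = meets neither condition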
NIH3T3 tox: NIH/3T3 (mouse) viability loss. shares compounds with T cruzi growth-1. NIH/3T3 viability, CellTiter-Glo ATP luminescence, 90 h. cytotoxicity (signal decrease), % at 8.35 µM. hit rate 14% among 5,600. AID 651742;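 active = mean signal decrease across replicates above about 35% based on untreated-well scatter, with enough replicates individually passing, limit read from the data; inconclusive = no rule stated though some were filed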
NIH3T3 tox 2: NIH/3T3 (mouse) viability loss; NIH/3T3 viability, CellTiter-Glo ATP luminescence, 90 h; shares compounds with T cruzi growth-1; hit rate 56% among 5,600; inhibition, % at 24.9 µM;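 active = mean loss of cell viability signal at or above a set limit, and enough replicates individually reaching it; inconclusive = meets only the mean limit or only the replicate share; inactive = meets neither condition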
Numbers stand for hits; - = inactive; ? = inconclusive; . = no result given. Shown is part of a subset that was picked to be rich in hits.

SMILES | T cruzi growth-1 | GASC1 inh | IDH1 mut inh | T cruzi growth-2 | T cruzi growth-3 | NIH3T3 tox | NIH3T3 tox 2
O=C(CC1CC1)Nc1ccc2c(c1)[C@H]1C[C@H](CC(=O)N3CCCCC3)O[C@H](CO)[C@H]1O2 | - | - | - | . | . | . | .
COc1ccc(NC(=O)Nc2ccc3c(c2)C(=O)N([C@@H](C)CO)C[C@H](C)[C@@H](CN(C)C(=O)Nc2ccc(C(F)(F)F)cc2)OCCCC[C@H](C)O3)cc1 | ? | - | . | 107 | 110 | - | -
O=C(C[C@H]1C[C@@H]2c3cc(NC(=O)c4cccnc4)ccc3O[C@@H]2[C@@H](CO)O1)NCCc1ccccc1 | 129 | - | - | - | - | - | -
C[C@H](O)C#Cc1ccc([C@H]2[C@H]3CN(C(=O)c4ccc(F)cc4)CCCCN3[C@H]2CO)cc1 | - | - | . | . | . | . | .
C[C@H](O)C#Cc1cnc2c(c1)C(=O)N([C@H](C)CO)C[C@H](C)[C@@H](CN(C)C(=O)Cc1ccccn1)O2 | - | - | . | . | . | . | .
OC[C@H]1[C@H](c2ccc(C#CC3(O)CCCC3)cc2)[C@H]2CN(Cc3ccccc3F)CCCCN21 | - | - | . | . | . | . | .
C[C@@H]1CCCCO[C@@H](CN(C)Cc2ccc3c(c2)OCO3)[C@@H](C)CN([C@H](C)CO)C(=O)c2cc(NC(=O)Nc3ccc(C(F)(F)F)cc3)ccc2O1 | 127.1 | - | . | - | 110.4 | - | -
O=C(CSc1nc(O)c(-c2ccccc2)c(=O)[nH]1)N(c1ccccc1)c1ccccc1 | . | . | - | . | . | . | .
COCC#Cc1ccc2c(c1)O[C@H](CN(C)S(=O)(=O)c1cccc(F)c1)[C@@H](C)CN([C@H](C)CO)S2(=O)=O | ? | - | - | - | - | - | 69
CC(C)CC#Cc1ccc2c(c1)O[C@@H](CN(C)C(=O)Cc1ccccn1)[C@@H](C)CN([C@@H](C)CO)S2(=O)=O | - | - | - | . | . | . | .
CCCNC(=O)N1[C@H](CO)[C@H](c2ccc(-c3ccccc3)cc2)[C@@H]1CNC(C)=O | - | - | . | . | . | . | .
C[C@@H]1CN([C@H](C)CO)S(=O)(=O)c2ccc(C#CC(C)(C)O)cc2O[C@@H]1CN(C)C(=O)C1CC1 | - | - | - | . | . | . | .
COc1ccc(C[C@@H]2CCc3cnnn3COC[C@H](C(C)C)NC2=O)cc1 | . | - | . | . | . | . | .
CC(C)CC#Cc1ccc2c(c1)O[C@H](CN(C)C(=O)c1ccccc1F)[C@H](C)CN([C@H](C)CO)S2(=O)=O | 105.3 | - | - | 105.4 | - | ? | 103.5
CCNC(=O)C[C@H]1CC[C@@H]2[C@H](COc3ccc(NC(=O)c4ccc5c(c4)OCO5)cc3C(=O)N2C)O1 | - | - | . | . | . | . | .
O=C(C[C@@H]1C=C[C@H](NC(=O)Nc2ccccc2)[C@@H](CO)O1)NCc1cccc(F)c1 | ? | - | - | - | - | - | -
C[C@@H]1CN([C@H](C)CO)C(=O)c2cccc(NC(=O)Nc3ccc(C(F)(F)F)cc3)c2O[C@@H]1CN(C)Cc1ccc(Cl)c(Cl)c1 | - | - | - | . | . | . | .
C[C@@H]1CN([C@@H](C)CO)C(=O)c2cccc(NC(=O)Nc3ccc(C(F)(F)F)cc3)c2O[C@@H]1CN(C)Cc1ccccc1 | - | - | - | . | . | . | .
C[C@H](CO)N1C[C@H](C)[C@H](CN(C)S(=O)(=O)c2ccccc2)Oc2c(NC(=O)Nc3cccc4ccccc34)cccc2C1=O | . | - | - | . | . | . | .
C[C@H]1CN([C@@H](C)CO)C(=O)c2cc(NC(=O)Nc3ccc(C(F)(F)F)cc3)ccc2O[C@@H]1CN(C)Cc1ccc(Cl)c(Cl)c1 | - | - | - | . | . | . | .
CC(C)C#Cc1ccc([C@H]2[C@H]3CN(S(=O)(=O)Cc4ccccc4)CCCCN3[C@H]2CO)cc1 | 110 | - | . | 106 | - | - | -
COc1ccc(NC(=O)N(C)C[C@H]2Oc3cc(-c4ccc(C)cc4)ccc3S(=O)(=O)N([C@@H](C)CO)C[C@H]2C)cc1 | 106 | - | - | 108 | - | - | -
CNC[C@H]1OCc2cnnn2CCCC(=O)N([C@@H](C)CO)C[C@@H]1C | - | - | - | . | . | . | .
O=C(C[C@H]1CC[C@H]2[C@@H](COC[C@@H](O)CN2S(=O)(=O)c2ccccc2)O1)Nc1ccc(-c2ccccc2)cc1 | - | - | . | . | . | . | .
C/C=C/c1ccc2c(c1)O[C@@H](CN(C)Cc1cccnc1)[C@@H](C)CN([C@H](C)CO)S2(=O)=O | - | - | - | . | . | . | .
SMILES | T cruzi growth-1 | GASC1 inh | IDH1 mut inh | T cruzi growth-2 | T cruzi growth-3 | NIH3T3 tox | NIH3T3 tox 2
Cc1cccc(S(=O)(=O)N2C[C@@H](O)COC[C@@H]3O[C@@H](CC(=O)Nc4ccc(-c5ccccc5)cc4)CC[C@H]32)c1 | - | - | . | . | . | . | .
C[C@H](CO)N1C[C@H](C)[C@H](CN(C)Cc2ccc(Oc3ccccc3)cc2)Oc2ccc(NS(=O)(=O)c3cn(C)cn3)cc2C1=O | - | - | . | . | . | . | .
Cc1cccc(-c2ccc([C@H]3[C@H](CO)N4CCCCN(Cc5ccncc5)C[C@@H]34)cc2)c1 | ? | - | . | 101 | - | - | 105
C[C@@H]1CN([C@@H](C)CO)S(=O)(=O)c2ccc(-c3ccccc3F)cc2O[C@H]1CN(C)C | 113.9 | - | - | - | - | - | 77.5
CC(C)CC#Cc1cnc2c(c1)C(=O)N([C@H](C)CO)C[C@H](C)[C@H](CN(C)C(=O)c1ccccc1F)O2 | - | - | - | . | . | . | .
CCCC(=O)Nc1ccc2c(c1)C(=O)N(C)C[C@H](OC)[C@H](C)CN(CCC(F)(F)F)[C@@H](C)CO2 | - | - | - | . | . | . | .
COc1ccc(S(=O)(=O)Nc2ccc3c(c2)C(=O)N([C@@H](C)CO)C[C@H](C)[C@H](CN(C)Cc2ccc(Cl)c(Cl)c2)O3)cc1 | - | - | - | . | . | . | .
Cn1cnc(S(=O)(=O)N2CCCCN3[C@@H](CO)[C@H](c4ccc(-c5cccc(F)c5)cc4)[C@@H]3C2)c1 | - | - | . | . | . | . | .
C[C@@H]1CCCCO[C@@H](CN(C)C(=O)Nc2ccccc2)[C@@H](C)CN([C@@H](C)CO)C(=O)c2cc(NS(=O)(=O)c3ccc(Cl)cc3)ccc2O1 | 118 | - | . | 104 | - | - | -
C[C@@H]1CCCCO[C@@H](CN(C)Cc2ccc(C(F)(F)F)cc2)[C@H](C)CN([C@H](C)CO)C(=O)c2cc(N(C)C)ccc2O1 | ? | - | . | 105 | - | - | 59
C[C@@H]1CN([C@H](C)CO)C(=O)c2cc(C#Cc3ccccc3)cnc2O[C@H]1CN(C)S(=O)(=O)c1ccccc1F | ? | . | . | 105 | - | - | 46
Cc1ccc(S(=O)(=O)N(C)C[C@H]2OCCCC[C@H](C)Oc3ccc(NC(=O)Nc4ccccc4)cc3C(=O)N([C@@H](C)CO)C[C@@H]2C)cc1 | 111 | - | - | 101 | 107 | - | -
CCc1csc(N2[C@H](C#N)[C@H](c3ccc(-c4ccc(F)cc4)cc3)[C@H]2CO)n1 | - | - | . | . | . | . | .
N#C[C@H]1[C@H](c2ccccc2C2=CCCCC2)[C@H](CO)N1S(=O)(=O)c1cccc(F)c1 | . | - | . | . | . | . | .
C[C@@H]1CN([C@H](C)CO)C(=O)c2cc(C#Cc3ccccc3)cnc2O[C@@H]1CN(C)C(=O)c1ccccn1 | - | - | - | . | . | . | .
CCOC(=O)C1=C(C)NC(c2ccccc2)=C(C(=O)OCc2ccc([N+](=O)[O-])cc2)C1C#Cc1ccccc1 (stereo not given) | . | . | - | . | . | . | .
Cc1noc(C)c1S(=O)(=O)Nc1ccc2c(c1)CC(=O)N([C@@H](C)CO)C[C@H](C)[C@H](CN(C)Cc1ccc3c(c1)OCO3)O2 | - | - | - | . | . | . | .
CO[C@@H]1CN(C)C(=O)c2ccc(NC(=O)NC(C)C)cc2OC[C@H](C)N(Cc2ccccn2)C[C@@H]1C | - | - | - | . | . | . | .
